Only some compounds are listed: those with a hit (about 2.6% of all), similar ones and a draw of the others.
MC4R ag barr = agonists of human melanocortin 4 receptor (MC4R) beta-arrestin; P32245; 0.98% of 360,000 active; activation, % at 8.9 µM; U2OS MC4R beta-arrestin complementation, luminescence; percent of melanotan II response, DMSO zero;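 active = activation above a per-plate cutoff, the mean activation of sample wells on that plate plus 3 SD, cut at about 8% in these data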
Target sequence (P32245 whole entry, looked up): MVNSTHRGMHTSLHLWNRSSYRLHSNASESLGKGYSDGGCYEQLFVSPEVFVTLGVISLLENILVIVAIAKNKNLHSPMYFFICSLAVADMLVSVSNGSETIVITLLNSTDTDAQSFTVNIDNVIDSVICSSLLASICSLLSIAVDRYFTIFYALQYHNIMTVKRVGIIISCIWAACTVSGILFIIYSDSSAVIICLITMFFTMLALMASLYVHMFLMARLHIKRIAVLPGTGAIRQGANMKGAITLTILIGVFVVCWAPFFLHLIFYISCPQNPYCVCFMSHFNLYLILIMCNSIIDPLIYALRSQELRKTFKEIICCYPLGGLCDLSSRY
MC4R antagonist = antagonists of human melanocortin 4 receptor (MC4R). MC4R-expressing cells, MTII-stimulated cAMP, LANCE TR-FRET. AID 540295. P32245. 0.48% of 360,000 active. inhibition, % at 6.5 µM;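 active = inhibition above its plate's cutoff, the mean of tested wells on that plate plus 3 SD, cut at about 29% in these data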;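 note: 0% = Melanotan II alone and 100% = Melanotan II plus saturating MCL0020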
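Material – human MC4R-expressing U2OS cells · Repeats – no replicates · Detection – TR-FRET with Eu-cAMP and labeled anti-cAMP, 671 nm · Times – compound 30 min, challenge 1 h, detection 1 h · Compound – single nominal compound dose of 6.5 µM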
Exocytosis inh = lytic granule exocytosis inhibition; TALL-104 LAMP-1 surface exposure, flow cytometry; cells stimulated with thapsigargin and PMA; inhibition, % at 10 µM; 0.66% of 360,000 active;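 active = inhibition above about 55%, limit read from the data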
iPSC survival up = enhancers of human iPSC single-cell survival; 0.044% of 360,000 active; survival enhancement, % at 20 µM; hiPSC single-cell survival, ATPlite luminescence; 100% = ROCK inhibitor wells, 0% = DMSO; in the data active = survival enhancement above about 18%;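 note: cells exposed to compounds for 16 hours before the ATP read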
TbMetRS inhib = blocks T. brucei methionyl-tRNA synthetase activity | purified T. brucei MetRS, ATP depletion, Kinase-Glo luminescence | inhibition, % at 11.9 µM | 0.4% of 360,000 active | AID 624268;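 active = inhibition above a per-plate cutoff of the control wells' mean inhibition plus 3 SD, cut at about 5.5% in these data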;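 note: 0% = DMSO wells median and 100% = median of wells with control inhibitor compound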
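Test system – parasite MetRS enzyme · Reagent – substrates ATP, L-methionine and bulk Escherichia coli tRNA · Doses – 11.9 µM compound single dose, 0.9% DMSO · Times – 15 min enzyme-compound preincubation, 2 h reaction, 10 min detection, 25 °C · Signal – Kinase-Glo luminescence, ATP depletion format · Controls – DMSO-only wells as low control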
ABCB6 inh MLPCN = inhibitors of human ABC transporter ABCB6. Q9NP58. 0.19% of 360,000 active. K562-ABCB6 porphyrin accumulation, flow cytometry, 1 h; hits give low values. fluorescence ratio to DMSO, % at 10 µM;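 active = fluorescence ratio to DMSO below 75%, the collection mean minus 3 SD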;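 note: signal is porphyrin accumulated inside mitochondria; 100% equals median channel fluorescence of DMSO control wells; lower ratio means ABCB6 inhibition with less porphyrin fluorescence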
An asterisk follows results filed as active.

`Cc1ccc(OCCn2cc(C#N)c3ccccc32)cc1` gave MC4R ag barr -1, MC4R antagonist 2, Exocytosis inh 68*, iPSC survival up 0, TbMetRS inhib 0 and ABCB6 inh MLPCN 96.
CCOc1ccccc1N(C(=O)c1snc(C(N)=O)c1N)C(C(=O)NC1CCCC1)c1ccco1 (stereo unspecified) was read as MC4R ag barr 0, MC4R antagonist 18, Exocytosis inh -4, iPSC survival up -3, TbMetRS inhib 0 and ABCB6 inh MLPCN 93.
`O=C(Cn1cnc2ccccc21)Nc1cccc(S(=O)(=O)N2CCCC2)c1` gave MC4R ag barr 1, MC4R antagonist 9, Exocytosis inh 0, iPSC survival up 0, TbMetRS inhib 36* and ABCB6 inh MLPCN 94.
Screening Cc1nc(NC(=O)c2ccc(OCC(C)C)cc2)sc1Cc1ccc2c(c1)OCO2 returned MC4R ag barr -3, MC4R antagonist 10, Exocytosis inh -4, iPSC survival up -1, TbMetRS inhib -1 and ABCB6 inh MLPCN 99.
For N#CCC(=O)N/N=C/c1c(-c2ccccc2)n(-c2ccccc2)c2ccccc12 the results were MC4R ag barr 1, MC4R antagonist 16, Exocytosis inh 94*, iPSC survival up 0, TbMetRS inhib 0 and ABCB6 inh MLPCN 99.
`COc1ccc(Cl)cc1N(CC(=O)NCCSc1ccccn1)S(=O)(=O)c1ccccc1` gave MC4R ag barr 0, MC4R antagonist 2, Exocytosis inh 69*, iPSC survival up 0, TbMetRS inhib 0 and ABCB6 inh MLPCN 94.
`CCCCN(CC)S(=O)(=O)N1CCC(C(=O)NCc2ccc(F)cc2)CC1` gave MC4R ag barr -1, MC4R antagonist 2, Exocytosis inh 3, iPSC survival up 0, TbMetRS inhib -1 and ABCB6 inh MLPCN 85.
For CC(Sc1ncccn1)C(=O)Nc1ccc2c(c1)OCO2 (stereo unspecified) the results were MC4R ag barr -2, MC4R antagonist 12, Exocytosis inh 4, iPSC survival up 0, TbMetRS inhib 0 and ABCB6 inh MLPCN 93.
Screening CSC(SC)=C(C#N)C(=O)c1ccccc1 returned MC4R ag barr 24*, MC4R antagonist 38*, Exocytosis inh 56*, iPSC survival up 0, TbMetRS inhib 0 and ABCB6 inh MLPCN 100.
Screening COc1ccccc1C(CCNCc1ccccc1)c1ccc(OC(C)C)cc1 (stereo unspecified) returned MC4R ag barr 9.0*, MC4R antagonist 11, Exocytosis inh 55, iPSC survival up -1, TbMetRS inhib 0 and ABCB6 inh MLPCN 96.
O=C(Cc1cccc(NC(=O)C2CCCN(C(=O)CCc3ccccc3)C2)c1)Nc1cccc(C(=O)N2CCCCC2)c1 (stereo unspecified) was read as MC4R ag barr 2, MC4R antagonist 4, Exocytosis inh -2, iPSC survival up 0, TbMetRS inhib -1 and ABCB6 inh MLPCN 97.
For Cc1cccc(Oc2nc3ccccn3c(=O)c2/C=C(\C#N)C(=O)NC2CCS(=O)(=O)C2)c1C (stereo unspecified) the results were MC4R ag barr 1, MC4R antagonist 10, Exocytosis inh 68*, iPSC survival up 0, TbMetRS inhib -1 and ABCB6 inh MLPCN 101.
COc1ccc(-c2cc(C(=O)Nc3cc(C)n(Cc4ccc(Cl)cc4)n3)no2)cc1OC was read as MC4R ag barr 24*, MC4R antagonist 6, Exocytosis inh 0, iPSC survival up -2, TbMetRS inhib 1 and ABCB6 inh MLPCN 96.
COc1cccc(-c2cnc3c(NC(C)=O)cc(-c4cccc(NS(C)(=O)=O)c4)cn23)c1 was read as MC4R ag barr 8, MC4R antagonist 11, Exocytosis inh 7, iPSC survival up 1, TbMetRS inhib 0 and ABCB6 inh MLPCN 95.
Screening CCn1c(=O)c2sccc2n(Cc2cc(C(=O)OC)ccc2OC)c1=O returned MC4R ag barr 1, MC4R antagonist -7, Exocytosis inh 9, iPSC survival up 0, TbMetRS inhib 0 and ABCB6 inh MLPCN 102.
Screening O=CNc1cc(-c2ccc(C(=O)NC3CC3)cc2)cn2c(-c3ccc(F)cc3)cnc12 returned MC4R ag barr 3, MC4R antagonist 7, Exocytosis inh 12, iPSC survival up -2, TbMetRS inhib 0 and ABCB6 inh MLPCN 99.
CC(Nc1ccc(N2CCOCC2)cc1)C(=O)N1c2ccccc2CC1C (stereo unspecified) was read as MC4R ag barr 0, MC4R antagonist -6, Exocytosis inh -3, iPSC survival up 0, TbMetRS inhib 0 and ABCB6 inh MLPCN 94.
Cc1ccc(F)c(S(=O)(=O)NC(=O)C2(C)CCN2C(=O)Cc2ccc(C(C)(C)C)cc2)c1 (stereo unspecified) was read as MC4R ag barr -1, MC4R antagonist 16, Exocytosis inh -1, iPSC survival up 6, TbMetRS inhib 0 and ABCB6 inh MLPCN 99.
`O=C(C1CCCO1)N1CCN(S(=O)(=O)c2cc(F)ccc2F)CC1` (stereo unspecified) gave MC4R ag barr -1, MC4R antagonist 5, Exocytosis inh 0, iPSC survival up 0, TbMetRS inhib 0 and ABCB6 inh MLPCN 97.
Screening CCOc1ccc2oc(C(=O)Nc3cc(C)ccn3)c(C)c2c1 returned MC4R ag barr 3, MC4R antagonist 5, Exocytosis inh 15, iPSC survival up 0, TbMetRS inhib -1 and ABCB6 inh MLPCN 97.
Screening CCN(CC)S(=O)(=O)c1ccc(OC)c(NC(=O)/C=C/c2ccco2)c1 returned MC4R ag barr -1, MC4R antagonist 14, Exocytosis inh -3, iPSC survival up 0, TbMetRS inhib 0 and ABCB6 inh MLPCN 96.
For O=C(Nc1ccc(Br)cc1)/C(=C/c1cccc([N+](=O)[O-])c1)NC(=O)C1CCCCC1 the results were MC4R ag barr -1, MC4R antagonist 4, Exocytosis inh -4, iPSC survival up 1, TbMetRS inhib 0 and ABCB6 inh MLPCN 101.
Screening CCNC(=O)C/C(C)=N/NC(=O)C1CCCCC1 returned MC4R ag barr -1, MC4R antagonist 2, Exocytosis inh 1, iPSC survival up 2, TbMetRS inhib -1 and ABCB6 inh MLPCN 49*.
Screening COc1ccc(N2CCN(C(=O)COC(=O)[C@@H](NC(=O)c3ccccc3Cl)C(C)C)CC2)cc1 returned MC4R ag barr -1, MC4R antagonist 7, Exocytosis inh -6, iPSC survival up 0, TbMetRS inhib 0 and ABCB6 inh MLPCN 96.
Screening Cc1ccc(NC(=S)N(CCCN2CCCC2)Cc2cccn2Cc2ccc(Cl)cc2)cc1C returned MC4R ag barr 2, MC4R antagonist 10, Exocytosis inh 81*, iPSC survival up -1, TbMetRS inhib 0 and ABCB6 inh MLPCN 95.
OCC1(Cc2ccc(F)cc2F)CCCN(CCCc2ccccc2)C1 (stereo unspecified) was read as MC4R ag barr 9.5*, MC4R antagonist 19, Exocytosis inh 5, iPSC survival up 0, TbMetRS inhib 0 and ABCB6 inh MLPCN 108.
